Bioassay records (PubChem)
SKN-1 inh: blocks SKN-1 activity in C. elegans; C. elegans VP596 Pgst-4::GFP/RFP ratio, acrylamide-induced, 24 h; inhibition, % at 21.8 µM; actives 0.49% (n = 360,000); AID 624304;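 active = interference check ratio from 0.5 to 1.5 plus GFP to RFP signal ratio inhibition reaching or exceeding a fixed threshold, cut at about 30% in these data, passing the limit was not always enough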
CendR NRP1 mod: alters CendR peptide binding to human NRP-1; AID 602438; actives 0.85% (n = 360,000); O14786; FAM-RPARPAR peptide binding to NRP-1, fluorescence polarization; inhibition, % at 25 µM;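 active = inhibition or corrected inhibition above about 18%, plus a signal ratio from 0.5 to 1.5, limit read from the data, passing the limit was not always enough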
Target sequence (O14786 whole entry, looked up): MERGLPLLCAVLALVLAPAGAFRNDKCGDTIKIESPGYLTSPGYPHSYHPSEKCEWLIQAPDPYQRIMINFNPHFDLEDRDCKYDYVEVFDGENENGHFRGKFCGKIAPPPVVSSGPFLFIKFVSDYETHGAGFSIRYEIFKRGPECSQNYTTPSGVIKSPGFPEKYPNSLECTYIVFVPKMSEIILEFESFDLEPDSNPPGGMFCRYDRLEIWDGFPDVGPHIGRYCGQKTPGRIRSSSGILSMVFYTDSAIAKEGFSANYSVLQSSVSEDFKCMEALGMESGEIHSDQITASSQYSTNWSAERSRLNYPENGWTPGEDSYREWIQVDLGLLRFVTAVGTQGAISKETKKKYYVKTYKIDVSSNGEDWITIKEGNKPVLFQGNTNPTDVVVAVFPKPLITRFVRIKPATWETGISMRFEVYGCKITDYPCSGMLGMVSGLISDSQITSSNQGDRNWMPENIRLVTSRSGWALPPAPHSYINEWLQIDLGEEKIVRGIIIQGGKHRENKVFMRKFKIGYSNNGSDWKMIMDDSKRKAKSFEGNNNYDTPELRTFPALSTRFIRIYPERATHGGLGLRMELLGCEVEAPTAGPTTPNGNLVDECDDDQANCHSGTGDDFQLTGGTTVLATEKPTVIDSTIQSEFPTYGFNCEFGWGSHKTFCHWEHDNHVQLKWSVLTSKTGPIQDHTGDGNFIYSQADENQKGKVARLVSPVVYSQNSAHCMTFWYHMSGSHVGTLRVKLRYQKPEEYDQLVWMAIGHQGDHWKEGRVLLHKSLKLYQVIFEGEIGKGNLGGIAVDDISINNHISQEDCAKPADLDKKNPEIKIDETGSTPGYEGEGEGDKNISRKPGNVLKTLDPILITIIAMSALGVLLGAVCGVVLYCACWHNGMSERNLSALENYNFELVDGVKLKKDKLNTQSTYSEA
MT1-MMP act inh: MT1-MMP (human) activation inhibition | HT1080 RFP-PRO-GFP cells, GFP/RFP ratio fluorescence, overnight; percent of plate control window, DMSO zero | actives 0.061% (n = 360,000) | P50281 | GFP/RFP ratio change, % at 20 µM;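 active = GFP/RFP ratio change of at least 30% with cell ATP level not reduced by more than half and red fluorescence within 50% of control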
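system = RFP-PRO-GFP reporter HT1080 cells | dosing = 20 µM single dose, 1% DMSO | timing = overnight cell settling, then overnight compound exposure, 37 °C, 5% CO2 | read-out basis = GFP/RFP fluorescence ratio | controls = DMSO and RFP-L50D-GFP cell wells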
iPSC survival up: hiPSC single-cell survival enhancement; ATPlite luminescence; 100% = ROCK inhibitor wells, 0% = DMSO; actives 0.044% (n = 360,000); survival enhancement, % at 20 µM; in the data active = survival enhancement above about 18%;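 note: cells exposed to compounds for 16 hours before the ATP read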
Numbers without * were called inactive. Shown are actives, neighbours in structure and some others; about 1.4% of the full set was active somewhere.

For CC(C)CCn1c(N2CCC(C(N)=O)CC2)nc2c1c(=O)[nH]c(=O)n2C the results were SKN-1 inh -11, CendR NRP1 mod 2, MT1-MMP act inh 2 and iPSC survival up 0.
Screening CC[C@@]1(C(=O)OC)N[C@H](CN(C)S(=O)(=O)c2ccc(-c3ccccc3)cc2)[C@@H]2C(=O)N(Cc3ccccc3)C(=O)[C@@H]21 returned SKN-1 inh 2, CendR NRP1 mod 4, MT1-MMP act inh -1 and iPSC survival up -2.
For S=C(Nc1ccc(Br)cc1)N1CCn2cccc2C1c1cccnc1 (stereo not drawn) the results were SKN-1 inh -21, CendR NRP1 mod -1, MT1-MMP act inh 2 and iPSC survival up 2.
`CN1CCN(c2ccc(NC(=O)c3cc4ccccc4o3)cc2)CC1` gave SKN-1 inh 34, CendR NRP1 mod -3, MT1-MMP act inh -5 and iPSC survival up 0.
COc1cccc(OC)c1C(=O)OCC(=O)N1CC(C)CC(C)C1 (stereo not drawn) was read as SKN-1 inh 2, CendR NRP1 mod 0, MT1-MMP act inh 1 and iPSC survival up 0.
For COc1n[nH]c2nncnc12 the results were SKN-1 inh 2, CendR NRP1 mod 28*, MT1-MMP act inh 3 and iPSC survival up -2.
Screening Cc1cccn2c(=O)c3cc(C(=O)NCC(C)C)sc3nc12 returned SKN-1 inh 12, CendR NRP1 mod 12, MT1-MMP act inh 0 and iPSC survival up -1.
NC(=O)c1ccccc1N/C=C/C(=O)c1ccco1 was read as SKN-1 inh -4, CendR NRP1 mod 3, MT1-MMP act inh -11 and iPSC survival up -2.
For COc1cccc(C(=O)Nc2ccc(C3CC3(Cl)Cl)cc2)c1 (stereo not drawn) the results were SKN-1 inh 8, CendR NRP1 mod 21*, MT1-MMP act inh 3 and iPSC survival up -3.
`Cc1nn(-c2ccccc2)c(C)c1/C=N/NC(=O)c1cc(C(C)(C)C)[nH]n1` gave SKN-1 inh 5, CendR NRP1 mod -12, MT1-MMP act inh 11 and iPSC survival up -1.
For Oc1ccc2ccccc2c1CN1CCCCC1 the results were SKN-1 inh 13, CendR NRP1 mod 26*, MT1-MMP act inh 3 and iPSC survival up -2.
For C[C@@H]1CN([C@@H](C)CO)C(=O)c2cc(Br)cnc2O[C@H]1CN(C)C(=O)C1CC1 the results were SKN-1 inh -7, CendR NRP1 mod -16, MT1-MMP act inh 6 and iPSC survival up 20*.
Screening O=C(N1CCCCCC1)N1CCN(C(=O)N2CCCCC2)CC1 returned SKN-1 inh 13, CendR NRP1 mod 28*, MT1-MMP act inh 4 and iPSC survival up -1.
`O=C(O)CCC(=O)NCCc1cccc(Cl)c1` gave SKN-1 inh -2, CendR NRP1 mod -8, MT1-MMP act inh 2 and iPSC survival up -1.
Clc1ncccc1-c1nnn(-c2ccccc2Br)n1 was read as SKN-1 inh 53*, CendR NRP1 mod -3, MT1-MMP act inh -1 and iPSC survival up -4.
For CC(C)Oc1ccc(C(CC(=O)O)NC(=O)Cc2ccccc2)cc1 (stereo not drawn) the results were SKN-1 inh 17, CendR NRP1 mod 6, MT1-MMP act inh -1 and iPSC survival up 0.
`COc1ccc(NC(=O)C2CCN(C(=O)Nc3ccccc3)CC2)cc1S(=O)(=O)N(C)C` gave SKN-1 inh -3, CendR NRP1 mod 23*, MT1-MMP act inh -4 and iPSC survival up -2.
Screening CC(=O)Nc1ccc(N/C=C/C(=O)c2ccccc2)cc1 returned SKN-1 inh 20, CendR NRP1 mod 0, MT1-MMP act inh 5 and iPSC survival up -1.
Screening Nc1nonc1-n1nnc(C(=O)N/N=C/c2cc(Br)cs2)c1-c1ccccc1 returned SKN-1 inh 9, CendR NRP1 mod 3, MT1-MMP act inh 0 and iPSC survival up 0.
Cc1ccc([C@@H]2C[C@H]3[C@@H](CN2S(=O)(=O)c2ccc(Cl)cc2)C(=O)C[C@@H](c2ccc(C)cc2)N3S(=O)(=O)c2ccc(Cl)cc2)cc1 was read as SKN-1 inh 3, CendR NRP1 mod 6, MT1-MMP act inh -1 and iPSC survival up 28*.
For Cc1ccc(S(=O)(=O)NCC(C)NS(=O)(=O)c2ccccc2[N+](=O)[O-])cc1 (stereo not drawn) the results were SKN-1 inh -11, CendR NRP1 mod 5, MT1-MMP act inh 1 and iPSC survival up 0.
Screening O=C(/C=C/c1cccs1)c1cc(Cl)ccc1O returned SKN-1 inh 11, CendR NRP1 mod -1, MT1-MMP act inh -9 and iPSC survival up -1.
FC(F)(F)c1cc(-c2ccccc2)nc(NCC2CCCO2)n1 (stereo not drawn) was read as SKN-1 inh 17, CendR NRP1 mod -2, MT1-MMP act inh -1 and iPSC survival up -1.
CC1CCN(C(=O)c2nc[nH]c2C(=O)N2CCc3ccccc3C2)CC1 was read as SKN-1 inh 7, CendR NRP1 mod 29*, MT1-MMP act inh -1 and iPSC survival up -1.
For O=C(CSc1n[nH]c(-c2ccncc2)n1)Nc1ccc(Cl)c(C(=O)O)c1 the results were SKN-1 inh -10, CendR NRP1 mod -15, MT1-MMP act inh -2 and iPSC survival up 0.
Screening COc1ccc(NC(=O)/C(N=Nc2cc(S(=O)(=O)Nc3ccc(OC)cc3)ccc2OC)=C(\C)O)cc1 returned SKN-1 inh -1, CendR NRP1 mod 1, MT1-MMP act inh 3 and iPSC survival up -1.
Screening CSCC[C@H](N)C(=O)N1CCC(C(=O)N[C@@H](Cc2c[nH]c3ccccc23)C(=O)O)CC1 returned SKN-1 inh 36*, CendR NRP1 mod 13, MT1-MMP act inh -3 and iPSC survival up 0.
Screening CC(NC(=O)Nc1nnc(C(F)(F)F)s1)(C(F)(F)F)C(F)(F)F returned SKN-1 inh 32*, CendR NRP1 mod -16, MT1-MMP act inh -11 and iPSC survival up 3.
CCOC(=O)Nc1cc2c(cc1[N+](=O)[O-])-c1ccccc1C2=O was read as SKN-1 inh 19, CendR NRP1 mod -13, MT1-MMP act inh 6 and iPSC survival up -3.
Screening Cc1ccc2ncccc2c1 returned SKN-1 inh -1, CendR NRP1 mod -11, MT1-MMP act inh 1 and iPSC survival up -1.
COc1ccc([N+](=O)[O-])cc1NC(=O)C(C)OC(=O)CSC(C)C(=O)Nc1cc(C)on1 (stereo not drawn) was read as SKN-1 inh 37*, CendR NRP1 mod -7, MT1-MMP act inh 6 and iPSC survival up 0.
`O=C(CCc1ccccc1)NC1CCSC1=O` (stereo not drawn) gave SKN-1 inh 47*, CendR NRP1 mod 0, MT1-MMP act inh 2 and iPSC survival up -2.
O=C1Nc2ccccc2C(O)(C(=O)NCc2ccco2)N1c1ccc(Cl)c(Cl)c1 (stereo not drawn) was read as SKN-1 inh 42*, CendR NRP1 mod -15, MT1-MMP act inh -6 and iPSC survival up 1.
CC1CN(C(=S)Nc2ccc(F)cc2F)CC(C)O1 (stereo not drawn) was read as SKN-1 inh 11, CendR NRP1 mod 26*, MT1-MMP act inh 0 and iPSC survival up 0.
